# Measurements taken from PMC4094229 (European journal of medicinal chemistry, 2013).
# Key:
# MCF-7 cells [1] = experiment: MTT cell viability assay, MCF-7; type: cell-based; conditions: Homo sapiens, MCF7, 72 h, read-out: IC50 MCF-7, MTT, 72 h, 1-50 μM
# [2] = tested on: human breast cancer cell lines (MCF-7 and MDA-MB-231); experiment: MTT assay, activity against cancer cells; type: cell-based; conditions: 72 h, up to 50 μM
# How it was run: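 ATCC cells were used. MCF-7 was grown in DMEM with 10% FBS, insulin, pyruvate and NEAA; MDA-MB-231 in DMEM with 10% FBS, NEAA and L-glutamine. Cells were seeded at 3×10³/well and exposed 72 h to 0, 1, 5, 10, 25, 50 μM, with a DMSO vehicle. MTT (5 mg/mL stock) was added for 2–4 h at 37°C; formazan was dissolved in DMSO and read at A570. Viability = mean OD treated/DMSO control; IC50 from three separate experiments.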
# MCF-10A cells = experiment: MTT cell viability assay, normal breast MCF-10A; type: cell-based, human
# MCF-7 cells [3] = experiment: Cell cycle distribution; type: cell-based, human; conditions: 24 h
# MDA-MB-231 cells = experiment: Cell cycle distribution; type: cell-based, human; conditions: 24 h
smiles,measurement,setting,value
COc1cccc2c1C(=O)c1c(O)c3c(c(O)c1C2=O)C[C@@](O)(C(=O)CO)C[C@@H]3O[C@H]1C[C@H](N)[C@H](O)[C@H](C)O1 [Doxorubicin],IC50,MCF-7 cells [1],700 ± 60 nM
"C=C1C(=O)O[C@@H]2CC(C)=C3[C@@H](C[C@H]12)[C@](C)(O)C[C@@H]3O [Compound 10, deacetylinuchinenolide B]",activity against cancer cells,[2],did not show visible activity
"C=C1C(=O)O[C@@H]2CC(C)=C3[C@@H](OC(C)=O)C[C@@](C)(O)[C@@H]3[C@@H](O)[C@H]12 [Compound 7, 6α-hydroxyinuchinenolide B]",activity against cancer cells,[2],did not show visible activity
"C=C1C(=O)O[C@H]2C[C@H](C)[C@H]3[C@@H](O)C[C@@](C)(O)[C@@]34O[C@H]4[C@H]12 [Compound 6, 5α,6α-epoxy-2α,4α-dihydroxy-1β-guai-11(13)-en-12,8α-olide]",activity against cancer cells,[2],did not show visible activity
"CC(=O)O[C@H]1C=C(CCO)[C@@H](C)C[C@H]2OC(=O)[C@@H](C)[C@@H]12 [Compound 9, 6β-acetoxysundiversifolide]",activity against cancer cells,[2],did not exhibit any noticeable activity
"CC(=O)O[C@H]1C(=O)[C@@]2(C)[C@H]([C@H](OC(=O)c3ccccc3)[C@]3(O)C[C@H](OC(=O)[C@H](O)[C@@H](NC(=O)c4ccccc4)c4ccccc4)C(C)=C1C3(C)C)[C@]1(OC(C)=O)CO[C@@H]1C[C@@H]2O [Paclitaxel, reference compound]",IC50,"MCF-10A cells; Homo sapiens, MCF-10A, 72 h, read-out: IC50 MCF-10A",427 ± 55.4 nM
"C[C@@H]1C2=C[C@H]3[C@@H](C[C@@]2(C)CC[C@@H]1O)OC(=O)[C@@H]3C [Compound 15, 3β-hydroxy-11α,13-dihydroalantolactone]",activity against cancer cells,[2],did not exhibit any noticeable activity
"C=C1C(=O)O[C@H]2C[C@H](C)[C@@]34C[C@@]5(C(=O)O[C@H]6C[C@@H](C)[C@@H]7[C@@H](OC(C)=O)C[C@H](O)[C@@]7(C)C[C@@H]65)[C@@H](C(C)=C3C[C@H]12)[C@@H]4O [Compound 1, Lineariifolianoid E]",toxicity to MCF-10A cells,MCF-10A cells; normal breast cell line,low toxicity
same,effect on cell cycle progression,"MCF-7 cells [3]; MCF-7, 0, 1, 2.5 μM",dose-dependent cell cycle arrest in the G2/M phase
same,cell cycle arrest at 2.5 μM,"MCF-7 cells [3]; MCF-7, 2.5 μM",a majority of the MCF-7 cells were arrested in the G2/M phase
same,effect on cell cycle progression,"MDA-MB-231 cells; MDA-MB-231, 0, 1, 2.5 μM",dose-dependent cell cycle arrest in both S and G2/M phase
same,cell cycle arrest at 2.5 μM,"MDA-MB-231 cells; MDA-MB-231, 2.5 μM",significant increase in the number of cells in both S and G2/M phases
